MEKK2 WT-MEK5: raises or lowers MEK5 binding to wildtype human MEKK2 PB1 domain | hit rate 1.1% among 290,000 | AID 1531 | bead flow cytometry, Alexa488-MEK5 binding to MEKK2 WT; actives lie on both sides | Q9Y2U5 | binding response (% of control), % at 10 µM; in the data active means binding response below about 67% or above about 130%
Hep lipid drop: hepatic lipid droplet formation modulation. AML12 mouse hepatocytes, oleate lipid droplets, BODIPY imaging. inhibition, % at 6.5 µM. hit rate 0.4% among 240,000;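 active means lipid droplet intensity inhibited by at least 50%, with more than 500 cells counted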
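Material: mouse AML12 hepatocyte cell line, fixed after treatment; Timing: compound with oleate, overnight; Technique: high-content imaging of BODIPY-stained droplets and DAPI nuclei; Probe or stimulus: oleate, 100 µM final; Dosing: compound at 6.5 µM only.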
MEKK3 PB1 HTS: raises or lowers MEK5 binding to the human MEKK3 PB1 domain | hit rate 1.4% among 290,000 | Q99759 | binding response (% of control), % at 10 µM | bead-based flow cytometry, Alexa488-MEK5 binding to MEKK3; actives lie on both sides; 0 = blocked by unlabeled MEK5, 100 = vehicle;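 active means binding response more than 3 SD above or below the average of its plate-row segment, actives on both sides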;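 further: Alexa488 bead fluorescence after subtracting the streptavidin-only scavenger bead signal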
Target sequence (Q99759 whole entry, looked up, the tested form may be a part): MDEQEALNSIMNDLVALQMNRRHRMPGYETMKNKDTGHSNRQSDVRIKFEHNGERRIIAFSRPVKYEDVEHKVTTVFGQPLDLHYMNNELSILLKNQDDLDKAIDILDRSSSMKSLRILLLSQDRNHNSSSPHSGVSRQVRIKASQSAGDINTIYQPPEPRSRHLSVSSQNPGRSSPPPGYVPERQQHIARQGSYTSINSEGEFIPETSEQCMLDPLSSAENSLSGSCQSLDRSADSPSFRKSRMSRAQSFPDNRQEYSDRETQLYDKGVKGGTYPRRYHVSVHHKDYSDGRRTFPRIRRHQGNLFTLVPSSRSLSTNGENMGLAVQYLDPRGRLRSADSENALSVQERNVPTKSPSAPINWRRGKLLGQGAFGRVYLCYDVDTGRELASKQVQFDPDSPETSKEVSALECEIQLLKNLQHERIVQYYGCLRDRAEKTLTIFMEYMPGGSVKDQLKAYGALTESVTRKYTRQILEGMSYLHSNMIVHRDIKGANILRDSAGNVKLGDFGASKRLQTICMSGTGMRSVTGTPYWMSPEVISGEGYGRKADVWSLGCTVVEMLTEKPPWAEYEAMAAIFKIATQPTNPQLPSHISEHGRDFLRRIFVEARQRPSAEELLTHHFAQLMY
MEKK2mut PB1 HTS: signal of MEK5 binding to mutant human MEKK2 PB1 domain. hit rate 0.35% among 290,000. bead flow cytometry, Alexa488-MEK5 binding to MEKK2 mutant. percent response, % at 10 µM; in the data active means percent response above about 24%, passing the limit was not always enough
MEKK2wt confirm: raises or lowers MEK5 binding to wildtype human MEKK2, retest. shares compounds with MEKK3 PB1 HTS. bead flow cytometry, Alexa488-MEK5 binding to MEKK2 WT; actives lie on both sides. binding response (% of control), % at 10 µM. hit rate 2.4% among 5,900. AID 1892; in the data active means binding response below about 16% or above about 210%; inactive means in between
MEKK2mut confirm: signal of MEK5 binding to mutant human MEKK2, retest; shares compounds with MEKK3 PB1 HTS; bead flow cytometry, Alexa488-MEK5 binding to MEKK2 mutant; percent response, % at 10 µM; hit rate 2% among 5,900; AID 1893; in the data active means percent response mostly above about 71%, no sharp cut-off; inactive means mostly below about 38%;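 further: higher means compound restores mutant binding toward wildtype level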
MEKK3 confirm: MEKK3-MEK5 PB1 inhibition, single concentration confirmation; shares compounds with MEKK3 PB1 HTS; bead flow cytometry, Alexa488-MEK5 binding to MEKK3; active compounds read low; binding response (% of control), % at 10 µM; hit rate 1.8% among 5,900;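 active means binding response below 72% of control, or above a set upper limit, though filed actives all read lower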;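 further: lower values mean stronger disruption of MEK5 binding to MEKK3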
Large screens that a line does not name were inactive (follow-up assays come after a bar, where shown); [ ] = dose if it differs, or a comment. In the library only some 2.6% were active in any assay of this set; here they are far more common.

CN(c1nc2ccccc2nc1Cl)S(=O)(=O)c1ccccc1	none
Cc1ccc(C(=O)Nc2ncc3c(Cl)cccc3n2)cc1	MEKK2mut PB1 HTS 25 (no result: Hep lipid drop) | MEKK2wt confirm inactive | MEKK2mut confirm inactive | MEKK3 confirm inactive
COc1ccc(C(=O)COc2ccc(F)cc2)c(O)c1C	none
COc1ccc(/C=N/Nc2cc(C)nc3ccccc23)cc1	MEKK2 WT-MEK5 228.0, MEKK2mut PB1 HTS 43.0 | MEKK2wt confirm inactive | MEKK2mut confirm inactive | MEKK3 confirm inactive
O=C(CN1CCN(Cc2ccc(Cl)cc2)CC1)N/N=C/c1ccccc1F	MEKK2 WT-MEK5 57[inhibitor], MEKK3 PB1 HTS 68[inhibitor] | MEKK2wt confirm inactive | MEKK2mut confirm inactive | MEKK3 confirm inactive
Cc1ccc(/C=C2\SC(=S)N(CC3CCCO3)C2=O)o1 (stereo not drawn)	none
CCCCNC(=O)C1CCN(c2nc(OC)nc(OC)n2)CC1	MEKK3 PB1 HTS 124 | MEKK2wt confirm inactive | MEKK2mut confirm inactive | MEKK3 confirm inactive
Cc1cc(C(=O)Nc2ncn[nH]2)ccc1[N+](=O)[O-]	MEKK3 PB1 HTS 73[inhibitor] | MEKK2wt confirm inactive | MEKK2mut confirm inactive | MEKK3 confirm inactive
COc1ccc(C(CNC(=O)c2oc3ccc(C)cc3c2C)N2CCCCC2)cc1 (stereo not drawn)	none
COc1ccc(NC(=O)C2CCCN(CCCc3ccccc3)C2)cc1OCC(C)C (stereo not drawn)	MEKK2 WT-MEK5 139.0 | MEKK2wt confirm inactive | MEKK2mut confirm inactive | MEKK3 confirm inactive
COc1ccc(/C=N\NC(=O)CC(=O)Nc2cccc(Cl)c2)cc1OC	MEKK3 PB1 HTS 73[inhibitor] | MEKK2wt confirm inactive | MEKK2mut confirm inactive | MEKK3 confirm inactive
Cc1noc(C)c1COC(=O)CCc1nc2ccccc2s1	MEKK3 PB1 HTS 130.0 (no result: Hep lipid drop) | MEKK2wt confirm inactive | MEKK2mut confirm inactive | MEKK3 confirm inactive
COC(=O)c1c(NC(=O)COc2ccc(Cl)cc2)sc2c1CC(C)(C)NC2(C)C	MEKK2 WT-MEK5 186.0, MEKK2mut PB1 HTS 49.0 | MEKK2wt confirm inactive | MEKK2mut confirm inactive | MEKK3 confirm inactive
Cc1nn(Cc2ccccc2)c2sc(C(=O)N3CCN(Cc4ccc5c(c4)OCO5)CC3)cc12	none
O=C(c1ccccc1)N1CCc2ccccc21	none
CCN1CCCC1CNC(=O)c1cc2c(-c3ccc(Cl)cc3)nn(C)c2s1 (stereo not drawn)	MEKK2 WT-MEK5 210.0, MEKK2mut PB1 HTS 29.0 (no result: Hep lipid drop) | MEKK2wt confirm inactive | MEKK2mut confirm inactive | MEKK3 confirm inactive
Cc1ccc(C(=O)NCCN2C3=NC[C@H](C(C)C)N3C[C@H]2Cc2ccc(O)cc2)cc1Br	MEKK2 WT-MEK5 145.0 | MEKK2wt confirm inactive | MEKK2mut confirm inactive | MEKK3 confirm inactive
COc1cccc(NC(=O)N2CCN(c3cccc(C)c3C)CC2)c1	MEKK2 WT-MEK5 0.0[inhibitor], MEKK3 PB1 HTS 0.0[inhibitor] | MEKK2wt confirm inactive | MEKK2mut confirm inactive | MEKK3 confirm inactive
CCOC(=O)c1sc(/N=C/c2ccc(O)cc2O)cc1C	none
COc1cccc(CNCc2ccc(OC)cc2OC)c1	none
CCn1ccc(C(=O)Nc2ccsc2C(=O)OC)n1	none
Cc1cc(NS(=O)(=O)c2ccc(NC(=O)CSc3nnc(-c4ccco4)n3C)cc2)nc(C)n1	MEKK3 PB1 HTS 141 | MEKK2wt confirm inactive | MEKK2mut confirm inactive | MEKK3 confirm inactive
Fc1ccccc1OCCCCCCN1CCCC1	MEKK2 WT-MEK5 141 (no result: Hep lipid drop) | MEKK2wt confirm inactive | MEKK2mut confirm inactive | MEKK3 confirm inactive
Cc1n[nH]c(C)c1Sc1ccccc1[N+](=O)[O-]	MEKK3 PB1 HTS 57[inhibitor] | MEKK2wt confirm inactive | MEKK2mut confirm inactive | MEKK3 confirm inactive
Cc1cc(C(=O)N/N=C/C=C/c2cccc([N+](=O)[O-])c2)n[nH]1	none
CC(C)(C)c1ccc(C(=O)N2CCCN(c3ccc([N+](=O)[O-])cn3)CC2)cc1	none
